Starred links: 1 amine or outer side, 2 acyl side, 3 side chain; linkers in the order of their positions; H or OH if unused. Positions of bridges follow the written chain, without caps; N, C: chain ends. Non-standard residues stand in square brackets, D forms with d. Residues, ends and D or L forms follow the SMILES beside them. *: point of attachment. X1 = O=C([C@H](CCN(CC=[*:3])S(=O)(=O)c1ccccc1[N+](=O)[O-])N[*:1])[*:2]; X6 = N=C(N)NCCC[C@H](NC(=O)[C@@H]1CCC(=O)N1)C(=O)[C@@H]1CCCN1*; X3 = C=CCN([C@@H](CCCNC(=N)N)C(=O)[*:2])[*:1]; X4 = O=C([C@H](CO)N(CC=[*:3])[*:1])[*:2]; X5 = O=C([C@H](CCNCC=[*:3])N[*:1])[*:2]; AllylGly = C=CC[C@H](N)C(=O)O; pGlu = O=C1CC[C@@H](C(=O)O)N1; Nle = CCCC[C@H](N)C(=O)O; CO = O=C([*:1])[*:2]
Tests used:
[1] = target: T1, Apelin receptor (Homo sapiens, UniProt P35414); assay: Displacement of [125I]-[Nle75, Tyr77] Pyr1-apelin-13 from YFP-tagged human APJ receptor expressed in HEK293 cell membranes after 1 hr by gamma-counting method
T1 sequence (P35414 whole entry): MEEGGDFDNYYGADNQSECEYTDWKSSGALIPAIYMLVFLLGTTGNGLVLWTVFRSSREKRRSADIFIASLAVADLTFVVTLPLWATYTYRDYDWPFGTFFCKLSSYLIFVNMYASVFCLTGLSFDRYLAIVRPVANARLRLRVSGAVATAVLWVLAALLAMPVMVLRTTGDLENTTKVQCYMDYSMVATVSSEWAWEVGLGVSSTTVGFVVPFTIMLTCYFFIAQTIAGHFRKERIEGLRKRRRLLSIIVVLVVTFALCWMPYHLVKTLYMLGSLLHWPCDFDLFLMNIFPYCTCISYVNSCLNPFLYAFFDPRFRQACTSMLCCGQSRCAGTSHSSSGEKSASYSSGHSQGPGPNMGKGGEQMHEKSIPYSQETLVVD

[2] = Half life in rat plasma at 1 mM by UPLC-MS analysis; format: ADME, cell-free
Outline: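 Male rat plasma incubated with peptide at 37 °C for 2, 4, 7, 24 h (or 10, 20, 60, 120 min for short-lived peptides); quenched with acetonitrile-ethanol (1:1) plus nicotinamide internal standard, then UPLC-MS. Percent remaining fitted to exponential decay for half-life; means ± SEM of three independent experiments. 1 mM is the stock solution.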

[3] = target: T1, Apelin receptor; assay: Activity at human APJ receptor expressed in HEK293 cells assessed as dissociation of Galphai1 from Gbetagamma subunit after 5 mins by BRET assay; format: cell-based
[4] = target: T1, Apelin receptor; assay: Activity at GFP10-tagged human APJ receptor expressed in HEK293 cells assessed as induction of RlucII-tagged beta-arrestin-2 recruitment after 30 mins by BRET assay; format: cell-based

SMILES	Ki [1] [nM]	EC50 [3] [nM]	EC50 [4] [nM]	other results
C=CC[C@H](NC(=O)[C@H](CCCNC(=N)N)NC(=O)[C@@H]1CCCN1C(=O)[C@H](CCCNC(=N)N)NC(=O)[C@@H]1CCC(=O)N1)C(=O)N[C@@H](CO)C(=O)N[C@@H](Cc1cnc[nH]1)C(=O)N[C@@H](CCCCN)C(=O)N[C@@H](CC=C)C(=O)N1CCC[C@H]1C(=O)N[C@@H](CCCC)C(=O)N1CCC[C@H]1C(=O)N[C@@H](Cc1ccccc1)C(=O)O ([pGlu]RPR[AllylGly]SHK[AllylGly]P[Nle]PF-OH)	3.9			
C=CC[C@H](NC(=O)CNC(=O)[C@H](CCCCN)NC(=O)[C@H](Cc1cnc[nH]1)NC(=O)[C@H](CC=C)NC(=O)[C@H](CC(C)C)NC(=O)[C@H](CCCNC(=N)N)NC(=O)[C@@H]1CCCN1C(=O)[C@H](CCCNC(=N)N)NC(=O)[C@@H]1CCC(=O)N1)C(=O)N[C@@H](CCCC)C(=O)N1CCC[C@H]1C(=O)N[C@@H](Cc1ccccc1)C(=O)O ([pGlu]RPRL[AllylGly]HKG[AllylGly][Nle]PF-OH)	194			
CCCC[C@H](NC(=O)[C@@H]1C/C=C\CN(C(=O)[C@H](CC(C)C)NC(=O)[C@H](CCCNC(=N)N)NC(=O)[C@@H]2CCCN2C(=O)[C@H](CCCNC(=N)N)NC(=O)[C@@H]2CCC(=O)N2)[C@@H](CO)C(=O)N[C@@H](Cc2cnc[nH]2)C(=O)N[C@@H](CCCCN)C(=O)NCC(=O)N1)C(=O)N1CCC[C@H]1C(=O)N[C@@H](Cc1ccccc1)C(=O)O ([pGlu]RPRL[X4]HKG[AllylGly][Nle]PF-OH; staple (Z) 6-10)	188			half-life at 1000 µM [2]: > 1440 min
CCCC[C@@H]1NC(=O)[C@@H]2CCCN2C(=O)[C@@H](NC(=O)[C@H](CCCCN)NC(=O)[C@H](Cc2cnc[nH]2)NC(=O)[C@H](CO)NC(=O)[C@H](CC(C)C)NC(=O)[C@H](CCCNC(=N)N)NC(=O)[C@@H]2CCCN2C(=O)[C@H](CCCNC(=N)N)NC(=O)[C@@H]2CCC(=O)N2)CCNC/C=C\C[C@H](C(=O)O)NC(=O)[C@@H]2CCCN2C1=O				Ki ([1]; hek293): 206 nM
C=CC[C@H](NC(=O)[C@H](CO)NC(=O)[C@H](CC(C)C)NC(=O)[C@H](CCCNC(=N)N)NC(=O)[C@H](CC=C)NC(=O)[C@H](CCCNC(=N)N)NC(=O)[C@@H]1CCC(=O)N1)C(=O)N[C@@H](CCCCN)C(=O)NCC(=O)N1CCC[C@H]1C(=O)N[C@@H](CCCC)C(=O)N1CCC[C@H]1C(=O)N[C@@H](Cc1ccccc1)C(=O)O	1.9	9.2	274	
C=CC[C@H](NC(=O)[C@H](CO)NC(=O)[C@H](CC(C)C)NC(=O)[C@H](CCCNC(=N)N)NC(=O)[C@@H]1CCCN1C(=O)[C@H](CCCNC(=N)N)NC(=O)[C@@H]1CCC(=O)N1)C(=O)N[C@@H](CCCCN)C(=O)NCC(=O)N1CCC[C@H]1C(=O)N[C@@H](CC=C)C(=O)N1CCC[C@H]1C(=O)N[C@@H](Cc1ccccc1)C(=O)O ([pGlu]RPRLS[AllylGly]KGP[AllylGly]PF-OH)	0.3	1	42	
CCCC[C@H](NC(=O)[C@@H]1CCCN1C(=O)[C@@H]1C/C=C\C[C@H](NC(=O)[C@H](CCCNC(=N)N)NC(=O)[C@@H]2CCCN2C(=O)[C@H](CCCNC(=N)N)NC(=O)[C@@H]2CCC(=O)N2)C(=O)N[C@@H](CO)C(=O)N[C@@H](Cc2cnc[nH]2)C(=O)N[C@@H](CCCCN)C(=O)N1)C(=O)N1CCC[C@H]1C(=O)N[C@@H](Cc1ccccc1)C(=O)O ([pGlu]RPR[AllylGly]SHK[AllylGly]P[Nle]PF-OH; staple (Z) 5-9)	41			
CCCC[C@@H]1NC(=O)[C@@H]2CCCN2C(=O)[C@@H](N)CCNC/C=C\C[C@@H](C(=O)O)NC(=O)[C@@H]2CCCN2C1=O (H-[X5]P[Nle]P[AllylGly]-OH; staple (Z) 1-5)	> 10000			
C=CC[C@H](NC(=O)[C@H](Cc1cnc[nH]1)NC(=O)[C@H](CO)NC(=O)[C@H](CC(C)C)NC(=O)[C@H](CCCNC(=N)N)N(CC=C)C(=O)[C@@H]1CCCN1C(=O)[C@H](CCCNC(=N)N)NC(=O)[C@@H]1CCC(=O)N1)C(=O)NCC(=O)N1CCC[C@H]1C(=O)N[C@@H](CCCC)C(=O)N1CCC[C@H]1C(=O)N[C@@H](Cc1ccccc1)C(=O)O ([pGlu]RP[X3]LSH[AllylGly]GP[Nle]PF-OH)	2.7	2.1	91	
CCCC[C@@H]1NC(=O)[C@@H]2CCCN2C(=O)[C@@H](NC(=O)[C@H](CCCCN)NC(=O)[C@H](Cc2cnc[nH]2)NC(=O)[C@H](CO)NC(=O)[C@H](CC(C)C)NC(=O)[C@H](CCCNC(=N)N)NC(=O)[C@@H]2CCCN2C(=O)[C@H](CCCNC(=N)N)NC(=O)[C@@H]2CCC(=O)N2)CCNC/C=C\C[C@@H](C(=O)O)NC(=O)[C@@H]2CCCN2C1=O	917			
C=CC[C@H](NC(=O)[C@H](CC(C)C)NC(=O)[C@H](CCCNC(=N)N)NC(=O)[C@@H]1CCCN1C(=O)[C@H](CCCNC(=N)N)N(CC=C)C(=O)[C@@H]1CCC(=O)N1)C(=O)N[C@@H](Cc1cnc[nH]1)C(=O)N[C@@H](CCCCN)C(=O)NCC(=O)N1CCC[C@H]1C(=O)N[C@@H](CCCC)C(=O)N1CCC[C@H]1C(=O)N[C@@H](Cc1ccccc1)C(=O)O	2.9	5.7	232	
C=CC[C@H](NC(=O)[C@H](CCCNC(=N)N)NC(=O)[C@@H]1CCCN1C(=O)[C@H](CCCNC(=N)N)NC(=O)[C@@H](N)CC=C)C(=O)N[C@@H](CO)C(=O)N[C@@H](Cc1cnc[nH]1)C(=O)N[C@@H](CCCCN)C(=O)NCC(=O)N1CCC[C@H]1C(=O)N[C@@H](CCCC)C(=O)N1CCC[C@H]1C(=O)N[C@@H](Cc1ccccc1)C(=O)O	2.5	0.4	35	
CCCC[C@H](NC(=O)[C@@H]1CCCN1C(=O)CNC(=O)[C@@H]1C/C=C\C[C@H](NC(=O)[C@@H]2CCCN2C(=O)[C@H](CCCNC(=N)N)NC(=O)[C@@H]2CCC(=O)N2)C(=O)N[C@@H](CC(C)C)C(=O)N[C@@H](CO)C(=O)N[C@@H](Cc2cnc[nH]2)C(=O)N1)C(=O)N1CCC[C@H]1C(=O)N[C@@H](Cc1ccccc1)C(=O)O ([pGlu]RP[AllylGly]LSH[AllylGly]GP[Nle]PF-OH; staple (Z) 4-8)	6070			
CCCC[C@@H]1NC(=O)[C@@H]2CCCN2C(=O)[C@@H](NC(=O)[C@H](CCCCN)NC(=O)[C@H](Cc2cnc[nH]2)NC(=O)[C@H](CO)NC(=O)[C@H](CC(C)C)NC(=O)[C@H](CCCNC(=N)N)NC(=O)[C@@H]2CCCN2C(=O)[C@H](CCCNC(=N)N)NC(=O)[C@@H]2CCC(=O)N2)CCN(S(=O)(=O)c2ccccc2[N+](=O)[O-])C/C=C\C[C@H](C(=O)O)NC(=O)[C@@H]2CCCN2C1=O				EC50 ([3]; hek293): 1.7 nM; Ki ([1]; hek293): 0.1 nM; EC50 ([4]; hek293): 63 nM
C=CC[C@H](NC(=O)[C@H](Cc1cnc[nH]1)NC(=O)[C@H](CO)NC(=O)[C@H](CC(C)C)NC(=O)[C@H](CCCNC(=N)N)NC(=O)[C@@H]1CCCN1C(=O)[C@H](CCCNC(=N)N)NC(=O)[C@@H]1CCC(=O)N1)C(=O)NCC(=O)N1CCC[C@H]1C(=O)N[C@@H](CCCC)C(=O)N[C@@H](CC=C)C(=O)N[C@@H](Cc1ccccc1)C(=O)O ([pGlu]RPRLSH[AllylGly]GP[Nle][AllylGly]F-OH)	2.3	0.8	58	
C=CC[C@H](NC(=O)[C@H](Cc1cnc[nH]1)NC(=O)[C@H](CO)NC(=O)[C@H](CC(C)C)NC(=O)[C@H](CC=C)NC(=O)[C@@H]1CCCN1C(=O)[C@H](CCCNC(=N)N)NC(=O)[C@@H]1CCC(=O)N1)C(=O)NCC(=O)N1CCC[C@H]1C(=O)N[C@@H](CCCC)C(=O)N1CCC[C@H]1C(=O)N[C@@H](Cc1ccccc1)C(=O)O ([pGlu]RP[AllylGly]LSH[AllylGly]GP[Nle]PF-OH)	489			
C=CC[C@H](NC(=O)[C@H](CC(C)C)NC(=O)[C@H](CCCNC(=N)N)NC(=O)[C@@H]1CCCN1C(=O)[C@H](CC=C)NC(=O)[C@@H]1CCC(=O)N1)C(=O)N[C@@H](Cc1cnc[nH]1)C(=O)N[C@@H](CCCCN)C(=O)NCC(=O)N1CCC[C@H]1C(=O)N[C@@H](CCCC)C(=O)N1CCC[C@H]1C(=O)N[C@@H](Cc1ccccc1)C(=O)O	523			
C=CC[C@H](NC(=O)[C@H](Cc1ccccc1)NC(=O)[C@@H]1CCCN1C(=O)[C@H](CCCC)NC(=O)[C@H](CC=C)NC(=O)CNC(=O)[C@H](CCCCN)NC(=O)[C@H](Cc1cnc[nH]1)NC(=O)[C@H](CO)NC(=O)[C@H](CC(C)C)NC(=O)[C@H](CCCNC(=N)N)NC(=O)[C@@H]1CCCN1C(=O)[C@H](CCCNC(=N)N)NC(=O)[C@@H]1CCC(=O)N1)C(=O)O ([pGlu]RPRLSHKG[AllylGly][Nle]PF[AllylGly]-OH)	445			
CCCC[C@@H]1NC(=O)[C@@H](NC(=O)CNC(=O)[C@H](CCCCN)NC(=O)[C@H](Cc2cnc[nH]2)NC(=O)[C@H](CO)NC(=O)[C@H](CC(C)C)NC(=O)[C@H](CCCNC(=N)N)NC(=O)N2CCC[C@H]2C(=O)[C@H](CCCNC(=N)N)NC(=O)[C@@H]2CCC(=O)N2)C/C=C\C[C@@H](C(=O)O)NC(=O)[C@H](Cc2ccccc2)NC(=O)[C@@H]2CCCN2C1=O ({X6-CO}-RLSHKG[AllylGly][Nle]PF[AllylGly]-OH; staple (Z) 7-11)	310			
CCCC[C@@H]1NC(=O)[C@@H]2CCCN2C(=O)[C@@H](N)CCN(S(=O)(=O)c2ccccc2[N+](=O)[O-])C/C=C\C[C@@H](C(=O)O)NC(=O)[C@@H]2CCCN2C1=O (H-[X1]P[Nle]P[AllylGly]-OH; staple (Z) 1-5)	> 10000			

Reference: ChEMBL document CHEMBL4020833, “A Systematic Exploration of Macrocyclization in Apelin-13: Impact on Binding, Signaling, Stability, and Cardiovascular Effects” (J Med Chem, 2018)
